# Reference: ChEMBL document CHEMBL1123566, “Synthesis and cardiac electrophysiological activity of 2- and 3-[(substituted phenyl)alkyl]quinuclidines. Structure-activity relationships” (1987)
# “And” between values parts separate entries of the source, which are not always exact repeats. Identical values can stand only once.
# Tests used:
# Canis familiaris [1] = species on record: Canis familiaris; experiment: In vitro electrophysiological evaluation in canine cardiac occurred is 30 uM; assay type: functional; conditions: Canis lupus familiaris; Heart
# Canis familiaris [2] = species on record: Canis familiaris; experiment: In vitro electrophysiological evaluation in canine cardiac ventricular muscle reported as % change for the functional refractory period (FRP) at 10 uM at concentration range of 0.1-10 uM; parameters: species or system Canis lupus familiaris, Muscle tissue
# Summary of the method: (§1)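 Canine right ventricle and papillary muscle strips in oxygenated Tyrode's solution, fitted with stimulating and recording electrodes. The extra-stimulus conduction-interval method was adapted for in vitro use. FRP and CT were read from a conduction-interval curve before and after various compound concentrations, and expressed as percent change from control. Compounds were taken from 10 mM deionized-water stock into Tyrode's. Each strip was used once as its own control.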
# Canis familiaris [3] = species on record: Canis familiaris; experiment: In vitro electrophysiological evaluation in canine cardiac ventricular muscle reported as maximum % change for functional refractory period (FRP) at 0.1-30 uM concentration range; concentration at which it occurred is 30 uM.; parameters: species or system Canis lupus familiaris, Muscle tissue; summary of the method: as §1
# Canis familiaris [4] = experiment: Conduction time was determined by intraduodenal administration of 30 mg/kg (high dose)of compound in anesthetized dogs. Value was reported for experiment 2; assay type: functional, Canis lupus familiaris
# Summary of the method: (§2)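 Anesthetized dogs; compound given intraduodenally, generally as two doses, the second a cumulative (high) dose. LV functional refractory period and conduction time measured 15, 30 and 45 min after dosing; heart rate and blood pressure measured during nonpacing intervals. Values are % change from control, given per individual animal. Active if FRP or CT prolonged by ≥12%.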
# Canis familiaris [5] = species on record: Canis familiaris; experiment: In vitro electrophysiological evaluation in canine cardiac ventricular muscle reported as % change for conduction time(CT) at 10 uM at 0.1-30 uM concentration range; Minimal (<10% decrease or increase in CT).; assay type: functional, Canis lupus familiaris, Muscle tissue
# Canis familiaris [6] = species on record: Canis familiaris; experiment: In vitro electrophysiological evaluation in canine cardiac ventricular muscle reported as maximum % change for functional refractory period (FRP) at 0.1-10 uM concentration range; concentration at which it occurred is 1 uM.; parameters: species or system Canis lupus familiaris, Muscle tissue; summary of the method: as §1
# Canis familiaris [7] = experiment: Left ventricular refractory period was determined by intraduodenal administration of 30 mg/kg (high dose) of compound in anesthetized dogs. Value was reported for experiment 1; assay type: functional, Canis lupus familiaris, Cardiac ventricle
# Summary of the method: (§3)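 Anesthetized dogs received two intraduodenal doses, the second cumulative (low dose/high dose). Left ventricular FRP and CT were measured 15, 30 and 45 min after dosing. Heart rate and mean blood pressure were taken during nonpacing intervals. Values are percent change from control. The vehicle was 5% dextrose in water/tragacanth. Activity was defined as ≥12% prolongation of FRP or CT.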
# Canis familiaris [8] = species on record: Canis familiaris; experiment: In vitro electrophysiological evaluation in canine cardiac Purkinje fibres reported as percent change Vmax at 10 uM at concentration range of 0.1-30 uM; Minimal (<10% decrease or increase in V max).; assay type: functional, organism-based; conditions: Canis lupus familiaris, Purkinje fiber
# Summary of the method: (§4)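 Canine cardiac Purkinje fibres, intracellular microelectrode recording, paced at a basic cycle length of 1 s. APD95 and Vmax read simultaneously. Compound: 10 mM stock in deionized water, diluted into Tyrode's solution, tested over the stated concentration range. Each fibre used once as its own control. Result is % change from control, given at 10 µM or as the maximum with its concentration. M = <10% decrease or an increase in Vmax.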
# Canis familiaris [9] = species on record: Canis familiaris; experiment: In vitro electrophysiological evaluation in canine cardiac ventricular muscle reported as maximum % change for conduction time(CT) at 0.1-10 uM concentration range; Minimal (<10% decrease or increase in CT).; assay type: functional, Canis lupus familiaris, Muscle tissue; summary of the method: as §1
# Canis familiaris [10] = species on record: Canis familiaris; experiment: In vitro electrophysiological evaluation in canine cardiac ventricular muscle reported as maximum % change for functional refractory period (FRP) at 0.1-30 uM concentration range; concentration at which it occurred is 1 uM.; parameters: species or system Canis lupus familiaris, Muscle tissue; summary of the method: as §1
# Canis familiaris [11] = species on record: Canis familiaris; experiment: In vitro electrophysiological evaluation in canine cardiac ventricular muscle reported as maximum % change for conduction time(CT) at 0.1-30 uM concentration range; Minimal (<10% decrease or increase in CT).; assay type: functional, Canis lupus familiaris, Muscle tissue; summary of the method: as §1
# Canis familiaris [12] = experiment: Mean arterial blood pressure was determined by intraduodenal administration of 10 mg/kg (low dose)of compound in anesthetized dogs. Value was reported for experiment 1; assay type: functional, Canis lupus familiaris
# Canis familiaris [13] = species on record: Canis familiaris; experiment: In vitro electrophysiological evaluation in canine cardiac Purkinje fibres reported as % change for action potential duration at 10 uM at 0.1-30 uM concentration range; assay type: functional, Canis lupus familiaris, Purkinje fiber; summary of the method: as §4
# Canis familiaris [14] = species on record: Canis familiaris; experiment: In vitro electrophysiological evaluation in canine cardiac ventricular muscle reported as % change for the functional refractory period (FRP) at 10 uM at concentration range of 0.1-30 uM; parameters: species or system Canis lupus familiaris, Muscle tissue; summary of the method: as §1
# Canis familiaris [15] = experiment: Mean arterial blood pressure was determined by intraduodenal administration of 30 mg/kg (high dose) of compound in anesthetized dogs. Value was reported for experiment 2; assay type: functional, Canis lupus familiaris
# Canis familiaris [16] = experiment: Heart rate was determined by intraduodenal administration of 30 mg/kg (high dose) of compound in anesthetized dogs. Value was reported for experiment 2; assay type: functional, Canis lupus familiaris; summary of the method: as §2
# Canis familiaris [17] = species on record: Canis familiaris; experiment: In vitro electrophysiological activity in canine cardiac occurred is 1 uM; assay type: functional, Canis lupus familiaris, Heart
# Canis familiaris [18] = experiment: Heart rate was determined by intraduodenal administration of 30 mg/kg (high dose) of compound in anesthetized dogs. Value was reported for experiment 1; assay type: functional, Canis lupus familiaris; summary of the method: as §2
# Canis familiaris [19] = species on record: Canis familiaris; experiment: In vitro electrophysiological evaluation in canine cardiac ventricular muscle reported as % change for conduction time(CT) at 10 uM at 0.1-10 uM concentration range; Minimal (<10% decrease or increase in CT).; assay type: functional, Canis lupus familiaris, Muscle tissue
# Canis familiaris [20] = experiment: Left ventricular refractory period was determined by intraduodenal administration of 30 mg/kg (high dose) of compound in anesthetized dogs. Value was reported for experiment 2; assay type: functional, Canis lupus familiaris, Cardiac ventricle; summary of the method: as §3
# Canis familiaris [21] = experiment: Mean arterial blood pressure was determined by intraduodenal administration of 30 mg/kg (high dose) of compound in anesthetized dogs. Value was reported for experiment 1; assay type: functional, Canis lupus familiaris
# Canis familiaris [22] = experiment: Left ventricular refractory period was determined by intraduodenal administration of 10 mg/kg (low dose) of compound in anesthetized dogs. Value was reported for experiment 1; assay type: functional, Canis lupus familiaris, Cardiac ventricle; summary of the method: as §3
# Canis familiaris [23] = experiment: Heart rate was determined by intraduodenal administration of 10 mg/kg (low dose) of compound in anesthetized dogs. Value was reported for experiment 1; assay type: functional, Canis lupus familiaris; summary of the method: as §2
# Canis familiaris [24] = experiment: Conduction time was determined by intraduodenal administration of 10 mg/kg (low dose)of compound in anesthetized dogs. Value was reported for experiment 2; assay type: functional, Canis lupus familiaris; summary of the method: as §2
# Canis familiaris [25] = species on record: Canis familiaris; experiment: In vitro electrophysiological evaluation in canine cardiac Purkinje fibres reported as % change for action potential duration at a concentration of 10 uM; assay type: functional, Canis lupus familiaris, Purkinje fiber; summary of the method: as §4
# Canis familiaris [26] = experiment: Left ventricular refractory period was determined by intraduodenal administration of 10 mg/kg (low dose) of compound in anesthetized dogs. Value was reported for experiment 2; assay type: functional, Canis lupus familiaris, Cardiac ventricle; summary of the method: as §3
# Canis familiaris [27] = experiment: Heart rate was determined by intraduodenal administration of 10 mg/kg (low dose) of compound in anesthetized dogs. Value was reported for experiment 2; assay type: functional, Canis lupus familiaris; summary of the method: as §2
# Canis familiaris [28] = species on record: Canis familiaris; experiment: In vitro electrophysiological evaluation in canine cardiac Purkinje fibres reported as percent change Vmax at 10 uM at concentration range of 0.1-30 uM; assay type: functional; conditions: Canis lupus familiaris, Purkinje fiber; summary of the method: as §4
# Canis familiaris [29] = experiment: Mean arterial blood pressure was determined by intraduodenal administration of 10 mg/kg (low dose)of compound in anesthetized dogs. Value was reported for experiment 2; assay type: functional, Canis lupus familiaris
# Canis familiaris [30] = experiment: Conduction time was determined by intraduodenal administration of 30 mg/kg (high dose) of compound in anesthetized dogs. Value was reported for experiment 1; assay type: functional, Canis lupus familiaris; summary of the method: as §2
# Canis familiaris [31] = experiment: Conduction time was determined by intraduodenal administration of 10 mg/kg (low dose) of compound in anesthetized dogs. Value was reported for experiment 1; assay type: functional, Canis lupus familiaris; summary of the method: as §2
smiles,measurement,setting,value
Cl.O=C(CCC1C(=O)C2CCN1CC2)c1ccc(Cl)cc1 (stereo unspecified),Vmax,Canis familiaris [1],-26% and -18%
same,FRP,Canis familiaris [2],17%
same,FRP,Canis familiaris [3],-9%
same,CT,Canis familiaris [4],13%
same,CT,Canis familiaris [5],<10%
same,FRP,Canis familiaris [6],22%
same,LV FRP,Canis familiaris [7],15%
same,Vmax,Canis familiaris [8],< 10%
same,CT,Canis familiaris [9],<10%
same,FRP,Canis familiaris [10],15%
same,CT,Canis familiaris [11],<10%
same,Mean blood pressure,Canis familiaris [12],-5%
same,APD95,Canis familiaris [13],5%
same,FRP,Canis familiaris [14],10%
same,Mean blood pressure,Canis familiaris [15],23%
same,HR,Canis familiaris [16],-21%
same,APD95,Canis familiaris [17],14% and 12%
same,HR,Canis familiaris [18],-18%
same,CT,Canis familiaris [19],<10%
same,LV FRP,Canis familiaris [20],6%
same,Mean blood pressure,Canis familiaris [21],0%
same,LV FRP,Canis familiaris [22],15%
same,HR,Canis familiaris [23],-13%
same,CT,Canis familiaris [24],4%
same,APD95,Canis familiaris [25],13%
same,LV FRP,Canis familiaris [26],12%
same,HR,Canis familiaris [27],-15%
same,Vmax,Canis familiaris [28],-10%
same,Mean blood pressure,Canis familiaris [29],18%
same,CT,Canis familiaris [30],14%
same,CT,Canis familiaris [31],5%
